# Experimental data reported in ChEMBL document CHEMBL1141100, “Design and synthesis of specific probes for human 5-HT4 receptor dimerization studies” (J Med Chem, 2005).
# Key:
# [1] = biological target: T1, 5-hydroxytryptamine receptor 4 (Homo sapiens, UniProt Q13639); experiment: Binding affinity for 5-HT4 receptor using [3H]GR-113808
# [2] = biological target: T1, 5-hydroxytryptamine receptor 4; experiment: Percent cAMP production in C6 glial cells expressing human 5-hydroxytryptamine 4 receptor; assay type: functional, cell-based
# In short: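 Confluent C6 cells stably expressing human 5-HT4(e) receptor were serum-starved 4 h, then preincubated 15 min with 5 mM theophylline and 10 μM pargyline. Compounds (seven concentrations, 10^-10 to 10^-5) and/or 5-HT (1 μM) were added for 15 min at 37 °C. Stopped with 20% perchloric acid, neutralized, and cAMP measured by radioimmunoassay.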
# T1 sequence (Q13639 whole entry): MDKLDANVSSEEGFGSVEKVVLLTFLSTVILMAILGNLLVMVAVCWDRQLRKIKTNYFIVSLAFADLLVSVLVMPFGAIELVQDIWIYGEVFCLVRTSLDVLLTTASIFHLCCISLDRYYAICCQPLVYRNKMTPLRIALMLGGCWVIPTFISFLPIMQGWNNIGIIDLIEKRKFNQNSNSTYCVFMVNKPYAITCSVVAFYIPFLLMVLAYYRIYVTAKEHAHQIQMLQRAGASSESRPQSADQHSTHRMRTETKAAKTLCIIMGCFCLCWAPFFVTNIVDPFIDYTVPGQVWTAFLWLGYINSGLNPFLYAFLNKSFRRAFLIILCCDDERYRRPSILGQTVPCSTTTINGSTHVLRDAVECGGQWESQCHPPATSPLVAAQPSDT
Compound,Ki [1],cAMP [2]
COc1cc(N)c(Cl)cc1C(=O)OCCN1CCC(NC(=O)CCCCCCCCCCC(=O)NC2CCN(CCOC(=O)c3cc(Cl)c(N)cc3O)CC2)CC1,16 nM,20%
COc1cc(N)c(Cl)cc1C(=O)OCCN1CCC(NC(=O)CCCC(=O)NC2CCN(CCOC(=O)c3cc(Cl)c(N)cc3OC)CC2)CC1,5 nM,32%
COc1cc(N)c(Cl)cc1C(=O)OCCN1CCCCC1,,45%
COc1cc(N)c(Cl)cc1C(=O)OCCN1CCC(CCNC(=O)CCCCCC(=O)NCCC2CCN(CCOC(=O)c3cc(Cl)c(N)cc3OC)CC2)CC1,11 nM,31%
COc1cc(N)c(Cl)cc1C(=O)OCCN1CCC(C(=O)NCCCCCCCCCCNC(=O)C2CCN(CCOC(=O)c3cc(Cl)c(N)cc3OC)CC2)CC1,8 nM,8%
COc1cc(N)c(Cl)cc1C(=O)OCCN1CCC(NC(=O)CCCCCCCCCCC(=O)NC2CCN(Cc3ccccc3)CC2)CC1,14 nM,35%
COc1cc(N)c(Cl)cc1C(=O)OCCN1CCC(CNC(=O)CCC(=O)NCC2CCN(CCOC(=O)c3cc(Cl)c(N)cc3OC)CC2)CC1,7 nM,16%
COc1cc(N)c(Cl)cc1C(=O)OCCN1CCC(NC(=O)CCCCCNC(=O)C2CCN(CCOC(=O)c3cc(Cl)c(N)cc3OC)CC2)CC1,7 nM,46%
COc1cc(N)c(Cl)cc1C(=O)OCCN1CCC(CNC(=O)CCCCCCCCCCC(=O)NCC2CCN(CCOC(=O)c3cc(Cl)c(N)cc3OC)CC2)CC1,22 nM,21%
COc1cc(N)c(Cl)cc1C(=O)OCCN1CCC(C(=O)NCCNC(=O)C2CCN(CCOC(=O)c3cc(Cl)c(N)cc3OC)CC2)CC1,37 nM,3%
COc1cc(N)c(Cl)cc1C(=O)OCCN1CCC(C(=O)NCc2cccc(CNC(=O)C3CCN(CCOC(=O)c4cc(Cl)c(N)cc4OC)CC3)c2)CC1,5 nM,16%
COc1cc(N)c(Cl)cc1C(=O)OCCN1CCC(NC(=O)CCCCCCCCCCNC(=O)C2CCN(CCOC(=O)c3cc(Cl)c(N)cc3OC)CC2)CC1,20 nM,5%
COc1cc(N)c(Cl)cc1C(=O)OCCN1CCN(C(=O)CCCCCC(=O)N2CCN(CCOC(=O)c3cc(Cl)c(N)cc3OC)CC2)CC1,488 nM,
COc1cc(N)c(Cl)cc1C(=O)OCCN1CCC(C(=O)NCCOCCNC(=O)C2CCN(CCOC(=O)c3cc(Cl)c(N)cc3OC)CC2)CC1,19 nM,0%
COc1cc(N)c(Cl)cc1C(=O)OCCN1CCC(NC(=O)CCCCCCCCCCN(CCCCCCCCCCC(=O)NC2CCN(CCOC(=O)c3cc(Cl)c(N)cc3OC)CC2)CC(=O)NCC2CCNCC2)CC1,50 nM,10%
COc1cc(N)c(Cl)cc1C(=O)OCCN1CCC(CNC(=O)CCCCCC(=O)NCC2CCN(CCOC(=O)c3cc(Cl)c(N)cc3OC)CC2)CC1,26 nM,20%

Compound,Ki [1],cAMP [2]
COc1cc(N)c(Cl)cc1C(=O)OCCN1CCC(C(=O)NCCOCCOCCNC(=O)C2CCN(CCOC(=O)c3cc(Cl)c(N)cc3OC)CC2)CC1,3 nM,3%
COc1cc(N)c(Cl)cc1C(=O)OCCN1CCC(NC(=O)CCCNC(=O)C2CCN(CCOC(=O)c3cc(Cl)c(N)cc3OC)CC2)CC1,31 nM,42%
COc1cc(N)c(Cl)cc1C(=O)OCCN1CCC(NC(=O)CCCCCCCCCCN)CC1,13 nM,50%
COc1cc(N)c(Cl)cc1C(=O)OCCN1CCC(NC(=O)CCNC(=O)C2CCN(CCOC(=O)c3cc(Cl)c(N)cc3OC)CC2)CC1,24 nM,10%
COc1cc(N)c(Cl)cc1C(=O)OCCN1CCC(NC(=O)CCC(=O)NC2CCN(CCOC(=O)c3cc(Cl)c(N)cc3OC)CC2)CC1,21 nM,47%
COc1cc(N)c(Cl)cc1C(=O)OCCN1CCC(NC(=O)CCc2ccc3c(c2)oc2cc(CCC(=O)NC4CCN(CCOC(=O)c5cc(Cl)c(N)cc5OC)CC4)ccc23)CC1,47 nM,23%
COc1cc(N)c(Cl)cc1C(=O)OCCN1CCC(CCNC(=O)CCC(=O)NCCC2CCN(CCOC(=O)c3cc(Cl)c(N)cc3OC)CC2)CC1,5 nM,15%
COc1cc(N)c(Cl)cc1C(=O)OCCN1CCC(CCNC(=O)CCCCCCCCCCC(=O)NCCC2CCN(CCOC(=O)c3cc(Cl)c(N)cc3OC)CC2)CC1,9 nM,6%
COc1cc(N)c(Cl)cc1C(=O)OCCN1CCC(NC(=O)CCCCCCCCCCNc2nc(NCCCCCCCCCCC(=O)NC3CCN(CCOC(=O)c4cc(Cl)c(N)cc4OC)CC3)nc(NCc3ccccc3)n2)CC1,113 nM,12%
COc1cc(N)c(Cl)cc1C(=O)OCCN1CCC(C(=O)NCCCNC(=O)C2CCN(CCOC(=O)c3cc(Cl)c(N)cc3OC)CC2)CC1,13 nM,13%
COc1cc(N)c(Cl)cc1C(=O)OCCN1CCC(C(=O)NCCCOCCOCCOCNC(=O)C2CCN(CCOC(=O)c3cc(Cl)c(N)cc3OC)CC2)CC1,6 nM,0%
COc1cc(N)c(Cl)cc1C(=O)OCCN1CCC(CNC(=O)CCCC(=O)NCC2CCN(CCOC(=O)c3cc(Cl)c(N)cc3OC)CC2)CC1,13 nM,20%
COc1cc(N)c(Cl)cc1C(=O)OCCN1CCC(CCNC(=O)CCCC(=O)NCCC2CCN(CCOC(=O)c3cc(Cl)c(N)cc3OC)CC2)CC1,,24%
COc1cc(N)c(Cl)cc1C(=O)OCCN1CCN(C(=O)CCCCCCCCCCC(=O)N2CCN(CCOC(=O)c3cc(Cl)c(N)cc3OC)CC2)CC1,200 nM,
COc1cc(N)c(Cl)cc1C(=O)OCCN1CCC(NC(=O)CCCCCC(=O)NC2CCN(CCOC(=O)c3cc(Cl)c(N)cc3OC)CC2)CC1,9 nM,26%
COc1cc(N)c(Cl)cc1C(=O)OCCN1CCC(C(=O)NCCCCCNC(=O)C2CCN(CCOC(=O)c3cc(Cl)c(N)cc3OC)CC2)CC1,5 nM,5%
